Experimental data reported in ChEMBL document CHEMBL4808166, “Exploring the Chemistry of Alkaloids from Malaysian Mitragyna speciosa (Kratom) and the Role of Oxindoles on Human Opioid Receptors” (J Nat Prod, 2021).
Activity calls are given as the source filed them.

Legend:
[1] = target: Kappa-type opioid receptor (Homo sapiens) (UniProt P41145); assay: Displacement of [3H]U69593 from human recombinant kappa opioid receptor expressed in Chem-1 (RBL) cells at 10000 nM incubated for 60 mins by radiometric scintillation analysis; assay type: cell-based
Outline: (§1)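 κ receptor: human recombinant RBL cell membranes with [3H]U69,593 0.5 nM. Nonspecific binding defined with 10 μM naloxone. Incubated 60 min at room temperature. Screened at 0.1 and 10 μM. Bound fraction separated by vacuum filtration on glass fiber filters with ice-cold buffer washes. Read-out is percent displacement.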

[2] = target: Delta-type opioid receptor (Homo sapiens) (UniProt P41143); assay: Displacement of [3H]DADLE from human recombinant delta opioid receptor expressed in Chem-1 (RBL) cells at 10000 nM incubated for 60 mins by radiometric scintillation analysis; assay type: cell-based
Outline: (§2)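 δ receptor: membranes of human recombinant Chem-1 (RBL) cells with [3H]DADLE 0.5 nM. Nonspecific binding defined with 10 μM naltrexone. Incubated 60 min at room temperature. Test concentrations 0.1 and 10 μM. Bound ligand collected by rapid vacuum filtration on glass fiber filters, followed by ice-cold buffer rinses. Read-out is percent displacement.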

Mu-type opioid receptor [3] = target: T1, Mu-type opioid receptor (Homo sapiens, UniProt P35372); assay: Displacement of [3H]DAMGO from human recombinant mu opioid receptor expressed in HEK293 cells at 10000 nM incubated for 120 mins by radiometric scintillation analysis; assay type: cell-based
Outline: (§3)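 Nonspecific binding defined with 10 μM naloxone. Incubation 120 min at room temperature. Compounds at 0.1 and 10 μM. Rapid vacuum filtration through presoaked glass fiber filters, rinsed with ice-cold buffer. Read-out is percent displacement.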

[4] = target: Delta-type opioid receptor (Homo sapiens) (UniProt P41143); assay: Displacement of [3H]DADLE from human recombinant delta opioid receptor expressed in Chem-1 (RBL) cells at 100 nM incubated for 60 mins by radiometric scintillation analysis; assay type: cell-based; outline: as §2
Mu-type opioid receptor [5] = target: T1, Mu-type opioid receptor; assay: Displacement of [3H]DAMGO from human recombinant mu opioid receptor expressed in HEK293 cells at 100 nM incubated for 120 mins by radiometric scintillation analysis; assay type: cell-based; outline: as §3
[6] = target: Kappa-type opioid receptor (Homo sapiens) (UniProt P41145); assay: Displacement of [3H]U69593 from human recombinant kappa opioid receptor expressed in Chem-1 (RBL) cells at 100 nM incubated for 60 mins by radiometric scintillation analysis; assay type: cell-based; outline: as §1
Mu-type opioid receptor [7] = target: T1, Mu-type opioid receptor; assay: biochemical; assay type: cell-based, HEK293
Rattus norvegicus [8] = assay: Antinociceptive activity in iv dosed Sprague-Dawley rat assessed as hot plate latency compound administered as cumulative dose at 5 mins intervals by Hot-plate test; assay type: functional
Outline: (§4)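 Adult female and male Sprague-Dawley rats (10 weeks, n = 6, three per sex) with right external jugular vein catheter. Vehicle 5% Tween 80 + 5% propylene glycol in sterile water, 1.0 mL/kg i.v. After baseline, vehicle then ascending cumulative doses every 5 min, then naltrexone 0.1 mg/kg i.v. Plate at 52 °C, 60 s cutoff.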

Rattus norvegicus [9] = assay: Antinociceptive activity in iv dosed Sprague-Dawley rat assessed as hot plate latency compound administered as cumulative dose at 5 mins intervals in presence of naltrexone by Hot-plate test; assay type: functional, organism-based
Outline: as §4, with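 “cutoff. Latency converted to %MPE; ED50 (95% CI) by linear regression.” for “cutoff.”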

Sequence of Delta-type opioid receptor (Homo sapiens) (P41143 whole entry): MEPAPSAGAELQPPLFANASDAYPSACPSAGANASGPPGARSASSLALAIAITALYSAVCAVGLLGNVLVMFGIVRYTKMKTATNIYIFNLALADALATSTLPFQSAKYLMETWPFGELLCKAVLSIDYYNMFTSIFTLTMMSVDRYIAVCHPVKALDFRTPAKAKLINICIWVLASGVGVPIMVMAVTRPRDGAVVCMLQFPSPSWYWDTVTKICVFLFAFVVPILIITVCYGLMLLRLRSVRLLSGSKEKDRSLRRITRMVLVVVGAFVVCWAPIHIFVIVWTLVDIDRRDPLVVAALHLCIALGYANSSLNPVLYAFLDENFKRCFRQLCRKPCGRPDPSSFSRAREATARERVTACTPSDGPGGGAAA
Sequence of Kappa-type opioid receptor (Homo sapiens) (P41145 whole entry): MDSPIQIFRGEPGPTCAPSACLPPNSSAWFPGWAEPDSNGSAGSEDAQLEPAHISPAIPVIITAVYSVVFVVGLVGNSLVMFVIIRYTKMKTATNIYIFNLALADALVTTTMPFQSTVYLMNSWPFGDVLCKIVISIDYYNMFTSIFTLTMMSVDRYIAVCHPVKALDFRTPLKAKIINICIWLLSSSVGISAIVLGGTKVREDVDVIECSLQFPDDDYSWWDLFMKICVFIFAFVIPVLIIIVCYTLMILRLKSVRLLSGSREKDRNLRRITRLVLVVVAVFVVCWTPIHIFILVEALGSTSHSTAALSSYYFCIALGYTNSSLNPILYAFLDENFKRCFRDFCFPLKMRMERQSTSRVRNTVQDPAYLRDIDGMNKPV
T1 sequence (P35372 whole entry): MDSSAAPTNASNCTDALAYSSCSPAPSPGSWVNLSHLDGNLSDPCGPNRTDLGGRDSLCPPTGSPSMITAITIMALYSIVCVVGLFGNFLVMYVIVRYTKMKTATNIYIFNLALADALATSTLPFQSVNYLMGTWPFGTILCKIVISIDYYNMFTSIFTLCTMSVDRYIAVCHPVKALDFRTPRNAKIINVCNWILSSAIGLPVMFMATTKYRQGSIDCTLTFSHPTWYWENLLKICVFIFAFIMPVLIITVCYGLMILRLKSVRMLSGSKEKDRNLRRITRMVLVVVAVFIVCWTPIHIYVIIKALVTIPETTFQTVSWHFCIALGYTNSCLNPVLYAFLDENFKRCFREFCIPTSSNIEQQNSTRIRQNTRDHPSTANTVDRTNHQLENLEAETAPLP

Structure (SMILES) | Activity [1] [%] | Activity [2] [%] | Activity (Mu-type opioid receptor [3]) [%] | Activity [4] [%] | Activity (Mu-type opioid receptor [5]) [%] | Activity [6] [%] | Ki (Mu-type opioid receptor [7]) [nM] | ED50 (Rattus norvegicus [8]) [mg/kg] | Activity (Rattus norvegicus [9])
CC[C@@H]1CN2CC[C@@]3(C(=O)Nc4cccc(O)c43)[C@H]2C[C@@H]1/C(=C\OC)C(=O)OC | 37.3 | 27.1 | 83.3 | 0 | 13.1 | 0.1 | 789 |  | 
CC[C@@H]1C[N+]2([O-])CCc3c([nH]c4cccc(OC)c34)[C@H]2C[C@@H]1/C(=C\OC)C(=O)OC (stereo partly drawn) | 80.9 | 53.5 | 84.6 | 5.1 | 10.5 | 6.6 | 553 |  | 
CC[C@@H]1CN2CC[C@]3(C(=O)Nc4cccc(OC)c43)[C@@H]2C[C@@H]1/C(=C\OC)C(=O)OC | 23 | 87.1 | 66.5 | 10.4 | 7.3 | 5 | 1720 |  | 
CC[C@@H]1CN2CC[C@@]3(C(=O)Nc4ccccc43)[C@@H]2C[C@@H]1/C(=C\OC)C(=O)OC [CORYNOXINE] | 75.3 | 73.8 | 97.8 | -3.9 | 80.1 | 3.8 | 16.4 | 6.75 | 
CC[C@@H]1CN2CC[C@]3(C(=O)Nc4ccccc43)[C@@H]2C[C@@H]1/C(=C\OC)C(=O)OC [CORYNOXINE B] | 51.8 | 65.5 | 94.4 | -4.4 | 45.4 | 4.5 | 110 |  | 
C=C[C@H]1CN2CCc3c([nH]c4cccc(OC)c34)[C@@H]2C[C@@H]1/C(=C\OC)C(=O)OC |  |  |  |  |  |  | 410 |  | 
O=C1CC[C@@]2(O)[C@H]3Cc4ccc(O)c5c4[C@@]2(CCN3CC2CC2)[C@H]1O5 |  |  |  |  |  |  |  |  | inactive
